Reference: ChEMBL document CHEMBL1122480, “Synthesis and pharmacological studies of 4,4-disubstituted piperidines: a new class of compounds with potent analgesic properties” (J Med Chem, 1983)

Columns and labels:
Mus musculus [1] = assay: Analgesic activity in tail flick test, subcutaneous administration; format: functional
Outline: (§1)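 Mouse tail-flick test against a noxious heat stimulus (D'Amour–Smith method), with drug given by the stated route. […] Where no exact ED50 was obtained, the percentage of animals showing analgesia is reported.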

Mus musculus [2] = assay: Analgesic activity using PQW test, oral administration; format: functional
Outline: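 Oral drug in mice, followed by phenylbenzoquinone-induced writhing. Analgesia is scored as fewer abdominal contractions in a group of five animals than in a control group. ED50 is the dose that reduces contractions by 50%, estimated graphically by the Litchfield method. Otherwise the percentage of animals showing analgesia is given.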

Mus musculus [3] = assay: Analgesic activity in tail flick test, oral administration; format: functional; outline: as §1
Mus musculus [4] = assay: 5 HTP (5-hydroxytryptophan) antagonism in mouse 0.5 hr after subcutaneous administration (0.003-0.1 dose range).; format: functional; conditions: sc
Outline: (§2)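 Mice received drug sc over the stated dose range, then DL-5-hydroxytryptophan to induce head twitches. ED50 is the dose that cut the mean number of head twitches by 50% versus a saline-treated control group (N = 5-10). It was estimated graphically by the Litchfield method.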

Opioid receptor [5] = biological target: T1, Opioid receptor (Rattus norvegicus, UniProt P33533+P34975+P33535); assay: Inhibition of [3H]naloxone binding to rat brain membrane with 100 mM NaCl.
Opioid receptor [6] = biological target: T1, Opioid receptor; assay: Inhibition of [3H]-Naloxone binding to rat brain membrane without NaCl
Mus musculus [7] = assay: 5 HTP (5-hydroxytryptophan) antagonism in mouse 0.5 hr after subcutaneous administration (0.01-0.3 dose range).; format: functional; conditions: sc; outline: as §2
[8] = Mus musculus, Tail, sc, read-out: ED50
[9] = Mus musculus, po, read-out: ED50
[10] = Mus musculus, Tail, po, read-out: ED50

Compound	ED50 (Mus musculus [1]; [8]) [mg/kg]	ED50 (Mus musculus [2]; [9]) [mg/kg]	ED50 (Mus musculus [3]; [10]) [mg/kg]	also measured
CC(C(=O)NC1CCCCC1)C1(O)CCN(CCc2ccccc2Cl)CC1.O=C(O)/C=C\C(=O)O (configuration not stated)	> 3.2	> 56	< 56	
CC(C(=O)N(C)C1CCCCC1)C1(O)CCN(CCc2ccccc2Cl)CC1.O=C(O)/C=C\C(=O)O (single isomer, unassigned; (-))				ED50 (Mus musculus [1]): 42 mg/kg; ED50 (Mus musculus [2]): 20 mg/kg; ED50 (Mus musculus [3]): 100 mg/kg
CCCN(C(=O)C(C)C1(O)CCN(CCc2ccccc2Cl)CC1)c1ccccc1OC.O=C(O)/C=C/C(=O)O (configuration not stated)	0.11	1.8	5.4	ED50 (Mus musculus [4]): 0.015 mg/kg; IC50 (Opioid receptor [5]): 0.66 nM; IC50 (Opioid receptor [6]): 0.51 nM
CC(C(=O)N(C)c1cccc(O)c1)C1(O)CCN(CCc2ccccc2Cl)CC1.O=C(O)/C=C/C(=O)O (configuration not stated)	> 56	> 18		
Br.CCCCCCCN1CCC(O)(C(C)C(=O)N(C)C2CCCCC2)CC1 (configuration not stated)	> 56	> 56	> 100	
CCCCN(CCCC)C(=O)C(C)C1(O)CCN(CCc2ccccc2Cl)CC1.O=C(O)/C=C/C(=O)O (configuration not stated)	< 50	< 30	< 100	
Cc1ccc(CCN2CCC(O)(C(C)C(=O)N(C)C3CCCCC3)CC2)cc1.Cl (configuration not stated)	> 3.2	< 56	100	
COc1ccccc1NC(=O)C(C)(C)C1(O)CCN(CCc2ccccc2Cl)CC1.Cl	> 32	< 56		
C=CCN(C(=O)C(C)C1(O)CCN(CCc2ccccc2Cl)CC1)c1ccccc1OC.O=C(O)/C=C\C(=O)O (configuration not stated)	0.09	0.56	7.6	IC50 (Opioid receptor [5]): 2.9 nM; IC50 (Opioid receptor [6]): 0.41 nM
CC(C(=O)N(C)C1CCCCC1)C1CCN(CCc2ccccc2Cl)CC1.Cl (configuration not stated)	2.9	< 18	37	
C=CCN1CCC(O)(C(C)C(=O)N(C)C2CCCCC2)CC1.O=C(O)/C=C/C(=O)O (configuration not stated)	32	1		
CC(C(=O)N(C)C1CCCCC1)C1(O)CCN(CCc2ccccc2Cl)CC1.O=C(O)/C=C\C(=O)O (stereo in doubt; 15)		10.8		ED50 (Mus musculus [1]): 3.2 mg/kg; ED50 (Mus musculus [7]): 0.07 mg/kg; IC50 (Opioid receptor [5]): 450 nM; IC50 (Opioid receptor [6]): 45 nM; ED50 (Mus musculus [3]): 22 mg/kg
CC(C(=O)N(C1CCCCC1)C(C)(C)C)C1(O)CCN(CCc2ccccc2Cl)CC1.O=C(O)/C=C/C(=O)O (configuration not stated)	> 10	< 56	> 56	
CCOc1ccccc1N(C)C(=O)C(C)C1(O)CCN(CCc2ccccc2Cl)CC1.O=C(O)/C=C/C(=O)O (configuration not stated)	0.51	1.8	< 32	IC50 (Opioid receptor [5]): 10 nM; IC50 (Opioid receptor [6]): 0.98 nM
Br.CC(C)C(C(=O)N(C)C1CCCCC1)C1(O)CCN(CCc2ccccc2Cl)CC1 (configuration not stated)	> 56	< 56	> 100	
CN1CC[C@]23c4c5ccc(O)c4O[C@H]2[C@@H](O)C=C[C@H]3[C@H]1C5 [MORPHINE]	3.4	1.4	23	
CC(C(=O)N(C)C1CCCCC1)C1(O)CCN(CCc2ccccc2)CC1.Cl (configuration not stated)	18	18	> 56	
CN(C(=O)C1(C2(O)CCN(CCc3ccccc3Cl)CC2)CCCC1)C1CCCCC1.O=C(O)/C=C/C(=O)O	> 56	> 56	100	
CC(C(=O)N(C)c1ccc(Cl)cc1)C1(O)CCN(CCc2ccccc2Cl)CC1.O=C(O)/C=C/C(=O)O (configuration not stated)	6.8	9.7	> 56	
CCCN(C(=O)C(C)C1(O)CCN(CCc2ccccc2Cl)CC1)C1CCCCC1 (configuration not stated)	> 10	< 32	56	
